In paper PMC9444296 (Investigative Radiology, 2022):
Like-named read-outs stand apart in the source and are kept apart here. Where no end group is shown, it is not given here.

Columns and labels:
[1] = Hepatocyte metabolic stability, negative and positive controls; format: in vitro ADME; conditions: hepatocyte incubation
[2] = cited from earlier work
[3] = test system: LNCaP human prostate tumors; experiment: Contrast-enhanced MRI of LNCaP prostate tumor xenografts in rats; format: in vivo, rat; conditions: 0.1 mmol/kg IV, 3 T, n = 3
Outline: (§1)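 Male rats carried subcutaneous flank xenografts of 4 × 10⁶ PC3 or 8 × 10⁶ LNCaP cells in Matrigel-PBS (1:1) and were imaged once tumours exceeded 100 mm³. Scans used 1 mm slices, 2 averages and a 128 × 128 matrix. The same tumour-bearing rats were reused across agents and doses, with a clinical Gd agent at 0.1 mmol Gd/kg as comparator.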

[4] = test system: PC3 human prostate cancer xenografts; experiment: Contrast-enhanced MRI of PC3 prostate tumor xenografts in rats; format: in vivo, rat; conditions: PC3 tumors in rats, 0.1 mmol/kg IV, 3 T, n = 6
Outline: as §1

[5] = biological target: CYP2C8 (Homo sapiens, UniProt P10632); experiment: CYP2C8 inhibition in human liver microsomes; format: in vitro ADME; conditions: CYP2C8, positive control selective inhibitor
Chain of CYP2C8 (P10632 whole entry): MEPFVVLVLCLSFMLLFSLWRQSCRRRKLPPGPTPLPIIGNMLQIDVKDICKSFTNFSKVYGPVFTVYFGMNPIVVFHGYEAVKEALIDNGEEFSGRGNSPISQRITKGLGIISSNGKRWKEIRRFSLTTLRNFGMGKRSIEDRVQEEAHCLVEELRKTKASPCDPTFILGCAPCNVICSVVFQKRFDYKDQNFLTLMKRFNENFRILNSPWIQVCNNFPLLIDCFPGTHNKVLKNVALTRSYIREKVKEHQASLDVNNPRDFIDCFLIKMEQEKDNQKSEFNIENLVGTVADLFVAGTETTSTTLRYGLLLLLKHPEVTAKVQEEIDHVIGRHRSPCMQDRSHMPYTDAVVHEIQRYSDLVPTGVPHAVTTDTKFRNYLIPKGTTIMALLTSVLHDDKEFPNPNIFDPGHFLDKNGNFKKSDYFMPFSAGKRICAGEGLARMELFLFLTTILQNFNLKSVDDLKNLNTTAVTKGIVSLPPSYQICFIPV

[6] = test system: CYP1A2; conditions: positive control 50 μM, CYP1A2, human primary hepatocytes
[7] = test system: CYP2B6; conditions: positive control 1000 μM, CYP2B6, human primary hepatocytes
[8] = biological target: CYP2D6 (Homo sapiens, UniProt P10635); experiment: CYP2D6 inhibition in human liver microsomes; format: in vitro ADME; conditions: CYP2D6, positive control selective inhibitor, human liver microsomes
Chain of CYP2D6 (P10635 whole entry): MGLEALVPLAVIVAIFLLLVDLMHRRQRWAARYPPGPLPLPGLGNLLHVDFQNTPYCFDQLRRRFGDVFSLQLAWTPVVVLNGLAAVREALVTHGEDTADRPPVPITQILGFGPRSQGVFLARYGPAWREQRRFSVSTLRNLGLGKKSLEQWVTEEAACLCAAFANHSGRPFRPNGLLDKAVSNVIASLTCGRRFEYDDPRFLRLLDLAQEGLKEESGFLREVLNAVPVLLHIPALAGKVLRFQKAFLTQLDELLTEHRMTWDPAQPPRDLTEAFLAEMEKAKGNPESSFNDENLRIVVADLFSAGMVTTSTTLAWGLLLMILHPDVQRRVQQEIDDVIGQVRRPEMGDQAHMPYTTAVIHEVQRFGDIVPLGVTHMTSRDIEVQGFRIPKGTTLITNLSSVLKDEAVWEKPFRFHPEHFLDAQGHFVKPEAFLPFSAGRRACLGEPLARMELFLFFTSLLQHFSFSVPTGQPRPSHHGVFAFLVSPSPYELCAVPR

[9] = biological target: CYP2C9 (Homo sapiens, UniProt P11712); experiment: CYP2C9 inhibition in human liver microsomes; conditions: CYP2C9, positive control selective inhibitor, human liver microsomes
Chain of CYP2C9 (P11712 whole entry): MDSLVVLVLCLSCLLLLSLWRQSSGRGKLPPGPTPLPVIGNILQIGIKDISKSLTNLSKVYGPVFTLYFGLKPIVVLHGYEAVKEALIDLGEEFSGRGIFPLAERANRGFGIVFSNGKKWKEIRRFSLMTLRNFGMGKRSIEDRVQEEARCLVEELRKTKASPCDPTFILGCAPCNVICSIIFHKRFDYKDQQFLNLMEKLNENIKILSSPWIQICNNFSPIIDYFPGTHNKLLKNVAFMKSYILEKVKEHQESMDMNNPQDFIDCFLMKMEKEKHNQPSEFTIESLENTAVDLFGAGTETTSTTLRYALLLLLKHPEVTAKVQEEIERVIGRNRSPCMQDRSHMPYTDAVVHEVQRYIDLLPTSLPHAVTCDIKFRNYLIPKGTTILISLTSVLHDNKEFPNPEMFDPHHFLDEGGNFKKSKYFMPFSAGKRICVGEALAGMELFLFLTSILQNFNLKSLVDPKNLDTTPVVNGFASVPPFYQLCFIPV

[10] = Metabolic pathway study in human liver microsomes; format: in vitro ADME; conditions: 120 minutes
[11] = biological target: CYP2B6 (Homo sapiens, UniProt P20813); conditions: CYP2B6, positive control selective inhibitor, human liver microsomes
Chain of CYP2B6 (Homo sapiens, UniProt P20813) (P20813 whole entry, the tested form may be a part): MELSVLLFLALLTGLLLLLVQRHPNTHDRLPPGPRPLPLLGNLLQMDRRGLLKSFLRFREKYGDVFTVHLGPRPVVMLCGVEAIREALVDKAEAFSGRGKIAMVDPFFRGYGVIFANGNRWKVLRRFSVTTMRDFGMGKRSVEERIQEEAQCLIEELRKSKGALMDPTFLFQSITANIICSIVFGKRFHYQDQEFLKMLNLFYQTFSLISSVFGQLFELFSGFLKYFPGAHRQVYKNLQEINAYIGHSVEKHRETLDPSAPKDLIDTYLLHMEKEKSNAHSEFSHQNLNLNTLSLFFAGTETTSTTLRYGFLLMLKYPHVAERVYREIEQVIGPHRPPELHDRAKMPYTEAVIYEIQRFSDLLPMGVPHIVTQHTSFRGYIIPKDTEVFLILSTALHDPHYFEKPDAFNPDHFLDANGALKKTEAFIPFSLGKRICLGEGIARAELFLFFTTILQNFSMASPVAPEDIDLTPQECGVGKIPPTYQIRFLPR

[12] = biological target: EDB protein fragment (Homo sapiens, UniProt P02751); conditions: cited from earlier work
Chain of EDB protein fragment (P02751 1271-1359 limits assumed): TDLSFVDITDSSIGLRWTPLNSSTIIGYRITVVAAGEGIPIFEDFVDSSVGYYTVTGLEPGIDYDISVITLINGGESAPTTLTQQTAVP

O=c1ccc2ccc(O)cc2o1 [7-hydroxycoumarin]
remaining substrate in the positive control [1]: 18.8%

CC(O)CN1CCN(CC(=O)[O-])CCN(CC(=O)[O-])CCN(CC(=O)[O-])CC1.[Gd+3] (centres unmarked) [Gadoteridol, gadoteridol]
r1 Relaxivity ([2]; 1.4 T, H2O): 3.2 (H2O) mM^−1 s^−1
r1 Relaxivity ([2]; 1.5 T, H2O): 2.9 (H2O) mM^−1 s^−1
r1 Relaxivity ([2]; 1.5 T, plasma): 4.1 mM⁻¹ s⁻¹
r1 Relaxivity ([2]; 3.0 T, H2O): 2.8 (H2O) mM^−1 s^−1
r1 Relaxivity ([2]; 3.0 T, plasma): 3.7 mM⁻¹ s⁻¹
CNR [3]: 1.79 ± 0.74
CNR ([4]; 10 minutes postinjection): 1.32 ± 0.58
CNR ([4]; 30 minutes postinjection): 1.714 ± 0.69

CC(C)(O)c1ccccc1CC[C@@H](SCC1(CC(=O)O)CC1)c1cccc(/C=C/c2ccc3ccc(Cl)cc3n2)c1 [montelukast, reference compound]
enzyme activity decreased by [5]: 80.0%

COc1ccc2[nH]c([S+]([O-])Cc3ncc(C)c(OC)c3C)nc2c1 (centres unmarked) [omeprazole, reference compound]
increase of enzyme activity vs vehicle control [6]: about 40 fold
increase of mRNA expression vs vehicle control [6]: about 62 fold

CCC1(c2ccccc2)C(=O)NC(=O)NC1=O [phenobarbital, reference compound]
increase of enzyme activity vs vehicle control [7]: ~12 fold
increase of mRNA expression vs vehicle control [7]: ~14 fold

C=C[C@H]1C[N@@]2CC[C@H]1C[C@@H]2[C@@H](O)c1ccnc2ccc(OC)cc12 [quinidine, reference compound]
enzyme activity decreased by [8]: 91.2%

Nc1ccc(S(=O)(=O)Nc2ccnn2-c2ccccc2)cc1 [sulfaphenazole, reference compound]
enzyme activity decreased by [9]: 87.4%

C[C@]12CC[C@H]3[C@@H](CCC4=CC(=O)CC[C@@]43C)[C@@H]1CC[C@@H]2O [testosterone, reference compound]
remaining substrate in the positive control [1]: 9.29%
remaining testosterone (systematic control) [10]: 11.4%

S=P(N1CC1)(N1CC1)N1CC1 [thiotepa, reference compound]
enzyme activity decreased by [11]: 89.2%

TVRTSAD [ZD2]
binding affinity to the EDB fragment [12]: moderate binding affinity
